From ChEMBL document CHEMBL4706601, “The endocannabinoid system dual-target ligand N-cycloheptyl-1,2-dihydro-5-bromo-1-(4-fluorobenzyl)-6-methyl-2-oxo-pyridine-3-carboxamide improves disease severity in a mouse model of multiple sclerosis” (Eur J Med Chem, 2020)

molecular target: Cannabinoid receptor 2 (Homo sapiens, UniProt P34972); assay: Displacement of [3H]CP55940 from recombinant human CB2R expressed in CHO cell membranes incubated for 90 mins; set-up: species or system Membrane
Sequence (P34972 whole entry): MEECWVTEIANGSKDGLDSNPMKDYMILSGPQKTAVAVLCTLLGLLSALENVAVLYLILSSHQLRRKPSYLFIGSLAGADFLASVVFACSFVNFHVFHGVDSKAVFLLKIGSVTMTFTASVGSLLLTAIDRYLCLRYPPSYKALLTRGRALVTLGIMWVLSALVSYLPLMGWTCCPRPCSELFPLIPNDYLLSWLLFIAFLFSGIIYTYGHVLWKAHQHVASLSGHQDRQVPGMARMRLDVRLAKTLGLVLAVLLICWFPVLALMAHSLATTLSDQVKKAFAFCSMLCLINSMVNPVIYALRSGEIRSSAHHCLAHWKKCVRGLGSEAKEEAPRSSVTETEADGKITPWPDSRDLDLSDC

SMILES | Ki
Cc1c(Br)cc(C(=O)NC2CCNCC2)c(=O)n1Cc1ccc(F)cc1 | > 10 µM
COc1ccc(-c2cc(C(=O)NC3CCCCCC3)c(OCc3ccc(F)cc3)nc2C)cc1 | 0.919 µM
CC(=O)N[C@@H]1[C@@H](O)[C@H](O)[C@@H](CO)O[C@H]1NC(=O)c1cc(Br)c(C)n(Cc2ccc(F)cc2)c1=O | > 10 µM
CO[C@@H]1O[C@H](CNC(=O)c2cc(Br)c(C)n(Cc3ccc(F)cc3)c2=O)[C@H](O)[C@H](O)[C@H]1O | > 10 µM

molecular target: T1, Monoglyceride lipase (Homo sapiens, UniProt Q99685); assay: Inhibition of MAGL in human U937 cells using [glycerol-1,2,3-3H]2-OG as substrate preincubated for 15 mins followed by substrate addition and measured after 15 mins by liquid scintillation spectroscopy; format: cell-based, U-937
T1 sequence (Q99685 whole entry): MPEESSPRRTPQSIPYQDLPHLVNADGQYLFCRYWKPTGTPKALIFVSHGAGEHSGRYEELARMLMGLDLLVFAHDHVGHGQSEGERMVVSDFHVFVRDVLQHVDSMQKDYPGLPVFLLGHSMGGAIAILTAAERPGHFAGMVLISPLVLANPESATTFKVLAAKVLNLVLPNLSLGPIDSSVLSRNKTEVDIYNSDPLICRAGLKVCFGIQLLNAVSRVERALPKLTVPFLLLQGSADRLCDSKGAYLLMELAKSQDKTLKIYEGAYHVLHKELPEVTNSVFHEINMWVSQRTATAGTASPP
Outline: (§1)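 Intact U937 cells, 10^6 per condition, pre-incubated with compound 15 min at 37 °C with shaking (screen at 10 μM; full curves for hits). Substrate: 1 μM AEA with 1 nM [3H]AEA (FAAH) or 10 μM 2-OG with 5 nM [3H]2-OG (MAGL), 15 min at 37 °C. Stopped with CHCl3:MeOH 1:1, aqueous tritium counted; mean ± SD, ≥3 experiments in triplicate.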

SMILES | IC50
Cc1c(Br)cc(C(=O)NC2CCNCC2)c(=O)n1Cc1ccc(F)cc1 | > 10 µM
COc1ccc(-c2cc(C(=O)NC3CCCCCC3)c(OCc3ccc(F)cc3)nc2C)cc1 | > 10 µM
CC(=O)N[C@@H]1[C@@H](O)[C@H](O)[C@@H](CO)O[C@H]1NC(=O)c1cc(Br)c(C)n(Cc2ccc(F)cc2)c1=O | > 10 µM
CO[C@@H]1O[C@H](CNC(=O)c2cc(Br)c(C)n(Cc3ccc(F)cc3)c2=O)[C@H](O)[C@H](O)[C@H]1O | > 10 µM

molecular target: T2, Lysophosphatidylserine lipase ABHD12 (Homo sapiens, UniProt Q8N2K0); assay: Inhibition of human ABHD12 expressed in HEK293 cells using 2-OG as substrate preincubated for 30 mins followed by substrate addition and measured after 5 mins by liquid scintillation spectroscopy; format: cell-based
T2 sequence (Q8N2K0 whole entry): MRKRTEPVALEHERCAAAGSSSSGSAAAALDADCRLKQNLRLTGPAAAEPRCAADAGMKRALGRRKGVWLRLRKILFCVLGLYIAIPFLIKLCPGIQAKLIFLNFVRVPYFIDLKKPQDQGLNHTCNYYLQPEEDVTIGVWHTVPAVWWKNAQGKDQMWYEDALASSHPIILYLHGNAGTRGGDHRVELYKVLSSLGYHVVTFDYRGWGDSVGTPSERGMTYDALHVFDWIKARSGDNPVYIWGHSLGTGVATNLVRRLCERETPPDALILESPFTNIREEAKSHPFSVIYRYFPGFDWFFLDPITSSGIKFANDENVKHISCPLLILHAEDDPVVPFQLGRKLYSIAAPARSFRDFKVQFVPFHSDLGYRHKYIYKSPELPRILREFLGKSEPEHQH
Outline: (§2)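 Homogenates (40 µg) from HEK293 stably expressing hABHD6 or hABHD12 pre-incubated with compound 30 min at 37 °C in […], 0.1% BSA, pH 7.6; then 10 μM 2-OG for 5 min at 37 °C. Aqueous phase tritium counted after CHCl3:MeOH stop; no-enzyme blanks and non-transfected HEK293 hydrolysis subtracted. Controls WWL70 10 μM, THL 20 μM.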

SMILES | IC50
Cc1c(Br)cc(C(=O)NC2CCNCC2)c(=O)n1Cc1ccc(F)cc1 | > 10 µM
COc1ccc(-c2cc(C(=O)NC3CCCCCC3)c(OCc3ccc(F)cc3)nc2C)cc1 | > 10 µM
CC(=O)N[C@@H]1[C@@H](O)[C@H](O)[C@@H](CO)O[C@H]1NC(=O)c1cc(Br)c(C)n(Cc2ccc(F)cc2)c1=O | > 10 µM
CO[C@@H]1O[C@H](CNC(=O)c2cc(Br)c(C)n(Cc3ccc(F)cc3)c2=O)[C@H](O)[C@H](O)[C@H]1O | > 10 µM

molecular target: T3, Monoacylglycerol lipase ABHD6 (Homo sapiens, UniProt Q9BV23); assay: Inhibition of human ABHD6 expressed in HEK293 cells using 2-OG as substrate preincubated for 30 mins followed by substrate addition and measured after 5 mins by liquid scintillation spectroscopy; format: cell-based; outline: as §2
T3 sequence (Q9BV23 whole entry): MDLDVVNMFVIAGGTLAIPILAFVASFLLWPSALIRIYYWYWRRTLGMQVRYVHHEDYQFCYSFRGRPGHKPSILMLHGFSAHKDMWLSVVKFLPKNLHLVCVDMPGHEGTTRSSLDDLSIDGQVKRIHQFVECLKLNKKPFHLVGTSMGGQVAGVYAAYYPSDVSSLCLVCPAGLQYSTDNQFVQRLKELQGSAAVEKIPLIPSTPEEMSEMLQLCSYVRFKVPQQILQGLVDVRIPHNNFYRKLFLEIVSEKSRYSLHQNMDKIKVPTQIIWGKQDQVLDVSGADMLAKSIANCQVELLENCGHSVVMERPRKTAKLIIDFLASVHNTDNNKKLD

SMILES | IC50
Cc1c(Br)cc(C(=O)NC2CCNCC2)c(=O)n1Cc1ccc(F)cc1 | > 10 µM
COc1ccc(-c2cc(C(=O)NC3CCCCCC3)c(OCc3ccc(F)cc3)nc2C)cc1 | 0.53 µM
CC(=O)N[C@@H]1[C@@H](O)[C@H](O)[C@@H](CO)O[C@H]1NC(=O)c1cc(Br)c(C)n(Cc2ccc(F)cc2)c1=O | > 10 µM
CO[C@@H]1O[C@H](CNC(=O)c2cc(Br)c(C)n(Cc3ccc(F)cc3)c2=O)[C@H](O)[C@H](O)[C@H]1O | > 10 µM

molecular target: T4, Fatty-acid amide hydrolase 1 (Homo sapiens, UniProt O00519); assay: Inhibition of FAAH in human U937 cells using [ethanolamine-1-3H]AEA as substrate preincubated for 15 mins followed by substrate addition and measured after 15 mins by liquid scintillation spectroscopy; format: cell-based, U-937; outline: as §1
T4 sequence (O00519 whole entry): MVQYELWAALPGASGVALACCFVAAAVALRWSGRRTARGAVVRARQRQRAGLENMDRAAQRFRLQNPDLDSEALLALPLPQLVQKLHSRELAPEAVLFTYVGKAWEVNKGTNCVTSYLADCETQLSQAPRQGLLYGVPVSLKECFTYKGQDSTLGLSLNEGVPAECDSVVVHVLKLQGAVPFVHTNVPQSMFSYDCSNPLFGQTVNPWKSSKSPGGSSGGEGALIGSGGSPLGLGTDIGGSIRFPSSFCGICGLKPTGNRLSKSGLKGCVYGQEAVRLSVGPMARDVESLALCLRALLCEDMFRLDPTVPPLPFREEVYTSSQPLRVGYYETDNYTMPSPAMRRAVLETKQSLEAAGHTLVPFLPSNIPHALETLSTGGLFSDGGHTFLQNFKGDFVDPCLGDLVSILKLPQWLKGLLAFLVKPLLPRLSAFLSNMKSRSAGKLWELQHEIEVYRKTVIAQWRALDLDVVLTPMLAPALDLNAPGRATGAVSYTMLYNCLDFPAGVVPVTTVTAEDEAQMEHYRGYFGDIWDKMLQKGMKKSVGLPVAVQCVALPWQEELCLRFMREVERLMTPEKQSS

SMILES | IC50
Cc1c(Br)cc(C(=O)NC2CCNCC2)c(=O)n1Cc1ccc(F)cc1 | > 10 µM
COc1ccc(-c2cc(C(=O)NC3CCCCCC3)c(OCc3ccc(F)cc3)nc2C)cc1 | > 10 µM
CC(=O)N[C@@H]1[C@@H](O)[C@H](O)[C@@H](CO)O[C@H]1NC(=O)c1cc(Br)c(C)n(Cc2ccc(F)cc2)c1=O | > 10 µM
CO[C@@H]1O[C@H](CNC(=O)c2cc(Br)c(C)n(Cc3ccc(F)cc3)c2=O)[C@H](O)[C@H](O)[C@H]1O | > 10 µM

molecular target: Cannabinoid receptor 1 (Homo sapiens, UniProt P21554); assay: Displacement of [3H]CP55940 from recombinant human CB1R expressed in CHO cell membranes incubated for 90 mins; set-up: species or system Membrane
Sequence (P21554 whole entry): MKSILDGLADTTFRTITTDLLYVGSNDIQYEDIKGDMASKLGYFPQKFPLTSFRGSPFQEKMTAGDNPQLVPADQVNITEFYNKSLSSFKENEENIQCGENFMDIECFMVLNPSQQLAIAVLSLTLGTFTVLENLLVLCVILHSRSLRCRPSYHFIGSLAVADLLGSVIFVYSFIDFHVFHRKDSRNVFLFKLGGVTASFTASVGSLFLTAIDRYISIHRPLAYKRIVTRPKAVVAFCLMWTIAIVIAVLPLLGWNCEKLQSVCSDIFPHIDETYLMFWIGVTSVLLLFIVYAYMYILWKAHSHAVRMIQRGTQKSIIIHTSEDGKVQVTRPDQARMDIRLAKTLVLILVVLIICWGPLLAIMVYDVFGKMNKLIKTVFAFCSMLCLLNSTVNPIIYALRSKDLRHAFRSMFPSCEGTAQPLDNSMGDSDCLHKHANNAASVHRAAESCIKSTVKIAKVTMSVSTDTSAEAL

SMILES | Ki
Cc1c(Br)cc(C(=O)NC2CCNCC2)c(=O)n1Cc1ccc(F)cc1 | > 10 µM
COc1ccc(-c2cc(C(=O)NC3CCCCCC3)c(OCc3ccc(F)cc3)nc2C)cc1 | > 10 µM
CC(=O)N[C@@H]1[C@@H](O)[C@H](O)[C@@H](CO)O[C@H]1NC(=O)c1cc(Br)c(C)n(Cc2ccc(F)cc2)c1=O | > 10 µM
CO[C@@H]1O[C@H](CNC(=O)c2cc(Br)c(C)n(Cc3ccc(F)cc3)c2=O)[C@H](O)[C@H](O)[C@H]1O | > 10 µM
